Test results from ChEMBL document CHEMBL3091412, “Discovery of an irreversible HCV NS5B polymerase inhibitor” (Bioorg Med Chem Lett, 2013).

Legend:
Hepatitis C virus = assay: Antiviral activity against HCV Con1 in eplicon cells after 3 days by RT-PCR analysis; format: functional, organism-based, Hepacivirus hominis; details: isolate Con1, 72 h
Summary of the method: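 HCV 1b-Con1 replicon cells seeded at 5000 cells/well one day before treatment; inhibitor in DMSO added as 10 serial twofold dilutions in duplicate (final 0.5% DMSO, 5% FBS). Harvested 3 days post dosing; replicon RNA quantified by real-time RT-PCR (Taqman), GAPDH RNA as endogenous control; EC50 calculated.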

[1] = Irreversible inhibition of HCV1b NS5B delta21 polymerase by radiolabeled nucleotide incorporation assay; set-up: species or system Hepatitis C virus subtype 1b

SMILES | EC50 (Hepatitis C virus) [nM] | IC50 [1] [nM]
COc1ccc2cc(Cn3c(C(=O)O)c(-c4ccc[nH]c4=O)c4cc(C)c(F)cc43)c(Cl)nc2c1 | 10 | 6
Cc1cc2c(-c3ccc[nH]c3=O)c(C(=O)O)n(Cc3cc(F)cnc3Cl)c2cc1F | 1000 | 12
Cc1cc2c(-c3ccc[nH]c3=O)c(C(=O)O)n(Cc3ccc(Cl)nc3)c2cc1F | > 1000 | 9
Cc1cc2c(-c3ccc[nH]c3=O)c(C(=O)O)n(Cc3cnc4ccccc4c3Cl)c2cc1F | 20 | 6
Cc1cc2c(-c3ccc[nH]c3=O)c(C(=O)O)n(Cc3cc4ccc(F)cc4nc3Cl)c2cc1F | 20 | 20
